# Experimental data: ChEMBL document CHEMBL4610112, “Novel Pyrrolopyridone Bromodomain and Extra-Terminal Motif (BET) Inhibitors Effective in Endocrine-Resistant ER+ Breast Cancer with Acquired Resistance to Fulvestrant and Palbociclib” (J Med Chem, 2020)
# Assays:
# [1] = target: Histone acetyltransferase KAT2B (Homo sapiens, UniProt Q92831); experiment: Binding affinity to human partial length PCAF (G715 to D831 residues) expressed in bacterial expression system by BROMOscan assay
# In short: (§1)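 BROMOscan panel of 40 bromodomains. Kd for DNA-tagged bromodomains determined by competition against an immobilized proprietary reference ligand.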
# [2] = target: Bromodomain and WD repeat-containing protein 1 (Homo sapiens, UniProt Q9NSI6); experiment: Binding affinity to human partial length WDR9 bromodomain 2 (A1310 to E1430 residues) expressed in bacterial expression system by BROMOscan assay; in short: as §1
# [3] = target: Bromodomain adjacent to zinc finger domain protein 2B (Homo sapiens, UniProt Q9UIF8); experiment: Binding affinity to human partial length BAZ2B (S2054 to S2168 residues) expressed in bacterial expression system by BROMOscan assay; in short: as §1
# MCF7:TAM1 = experiment: Growth inhibition of tamoxifen-resistant human MCF7:TAM1 cells measured after 5 days by Hoechst 33342 dye based imaging analysis; type: functional, cell-based; details: MCF7:TAM1, 120 h
# In short: (§2)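 Cells seeded at 2000/well in their maintenance medium, treated once the next day with compound (0.1 nM–10 μM; 0.1% DMSO final). Day 5 Hoechst 33342 staining with imaging count. Survival normalized to DMSO (100%) and JQ1 3 μM (0%). IC50 given as mean ± SEM from at least two passages, each in triplicate.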
# [4] = target: ATPase family AAA domain-containing protein 2 (Homo sapiens, UniProt Q6PL18); experiment: Binding affinity to human partial length ATAD2A (Q981 to R1108 residues) expressed in bacterial expression system by BROMOscan assay; in short: as §1
# Protein polybromo-1 = Protein polybromo-1 (Homo sapiens, UniProt Q86U86); experiment: Binding affinity to human partial length PBRM1 bromodomain 2 (S178 to E291 residues) expressed in bacterial expression system by BROMOscan assay; in short: as §1
# Protein polybromo-1, sequence (Q86U86 whole entry, the tested form may be a part): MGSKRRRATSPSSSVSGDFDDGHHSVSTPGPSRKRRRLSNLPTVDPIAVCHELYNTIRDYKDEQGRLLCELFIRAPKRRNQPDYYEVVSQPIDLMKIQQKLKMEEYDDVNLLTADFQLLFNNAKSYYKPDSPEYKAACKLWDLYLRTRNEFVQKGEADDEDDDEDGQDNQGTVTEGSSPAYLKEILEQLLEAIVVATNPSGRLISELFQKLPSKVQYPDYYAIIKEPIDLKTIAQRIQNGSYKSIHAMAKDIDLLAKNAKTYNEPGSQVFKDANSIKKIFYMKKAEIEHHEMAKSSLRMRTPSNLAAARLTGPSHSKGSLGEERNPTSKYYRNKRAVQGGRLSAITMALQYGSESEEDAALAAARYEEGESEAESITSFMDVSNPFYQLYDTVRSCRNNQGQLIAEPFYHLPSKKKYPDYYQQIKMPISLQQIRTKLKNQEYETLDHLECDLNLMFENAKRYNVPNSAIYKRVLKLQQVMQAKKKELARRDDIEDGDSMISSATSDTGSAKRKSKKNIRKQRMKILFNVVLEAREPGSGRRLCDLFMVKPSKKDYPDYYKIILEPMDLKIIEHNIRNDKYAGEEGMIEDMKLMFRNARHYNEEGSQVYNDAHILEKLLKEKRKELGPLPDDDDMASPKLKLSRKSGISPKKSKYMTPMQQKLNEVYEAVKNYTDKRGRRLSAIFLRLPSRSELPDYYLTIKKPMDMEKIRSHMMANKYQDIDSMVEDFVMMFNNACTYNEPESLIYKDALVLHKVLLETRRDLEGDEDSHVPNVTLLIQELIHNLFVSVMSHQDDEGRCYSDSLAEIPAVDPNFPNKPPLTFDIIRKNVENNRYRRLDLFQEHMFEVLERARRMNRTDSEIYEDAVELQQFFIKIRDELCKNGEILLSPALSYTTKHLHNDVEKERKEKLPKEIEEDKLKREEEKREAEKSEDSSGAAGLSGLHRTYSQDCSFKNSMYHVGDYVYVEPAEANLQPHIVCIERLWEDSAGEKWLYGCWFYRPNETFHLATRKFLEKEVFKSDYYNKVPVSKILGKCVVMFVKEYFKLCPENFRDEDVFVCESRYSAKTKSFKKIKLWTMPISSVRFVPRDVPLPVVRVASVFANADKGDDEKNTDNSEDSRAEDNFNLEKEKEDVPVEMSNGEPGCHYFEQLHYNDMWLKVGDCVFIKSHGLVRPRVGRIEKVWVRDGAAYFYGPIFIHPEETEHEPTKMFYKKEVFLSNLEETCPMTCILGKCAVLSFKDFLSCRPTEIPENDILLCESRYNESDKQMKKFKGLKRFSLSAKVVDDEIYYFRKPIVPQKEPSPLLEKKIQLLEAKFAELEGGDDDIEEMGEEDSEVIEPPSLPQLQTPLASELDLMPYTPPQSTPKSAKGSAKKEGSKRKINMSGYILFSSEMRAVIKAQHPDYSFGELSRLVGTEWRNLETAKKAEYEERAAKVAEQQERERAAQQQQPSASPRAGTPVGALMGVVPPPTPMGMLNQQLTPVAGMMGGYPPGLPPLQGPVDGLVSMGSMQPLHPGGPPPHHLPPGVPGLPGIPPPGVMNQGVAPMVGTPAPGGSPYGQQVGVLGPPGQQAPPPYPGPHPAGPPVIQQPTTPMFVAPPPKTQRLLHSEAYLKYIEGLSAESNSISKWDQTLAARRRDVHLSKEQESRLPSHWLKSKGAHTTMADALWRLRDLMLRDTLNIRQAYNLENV
# [5] = target: Nucleosome-remodeling factor subunit BPTF (Homo sapiens, UniProt Q12830); experiment: Binding affinity to human partial length FALZ (S2791 to H2911 residues) expressed in bacterial expression system by BROMOscan assay; in short: as §1
# [6] = Growth inhibition of tamoxifen-sensitive human MCF7:WS8 cells measured after 5 days by Hoechst 33342 dye based imaging analysis; type: functional; details: MCF7:WS8, 120 h; in short: as §2
# [7] = Growth inhibition of fulvestrant-resistant human MCF7:CFR 3D spheroid cells at 100 nM supplemented with fresh medium containing compound every 2 to 3 days for 9 days by celltitre-glo assay relative to control; type: functional
# In short: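 MCF-7:CFR cells seeded at 1000 cells/well in ultralow-attachment round-bottom plates and grown 24 h untreated as spheroids. Half the medium then replaced with 2× treatment medium, repeated every 2–3 days. Viability read by CellTiter-Glo 3D luminescence at day 9 and normalized to blank (medium plus reagent).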
# [8] = Growth inhibition of tamoxifen-resistant human MCF7:5C cells measured after 5 days by Hoechst 33342 dye based imaging analysis; type: functional; details: 120 h; in short: as §2
# Cytochrome P450 3A4 = Cytochrome P450 3A4 (Homo sapiens, UniProt P08684); experiment: Inhibition of human CYP3A4; type: ADME
# [9] = target: Bromodomain-containing protein 8 (Homo sapiens, UniProt Q9H0E9); experiment: Binding affinity to human partial length BRD8 BD2 (D1095 to F1235 residues) expressed in mammalian expression system BROMOscan assay; in short: as §1
# [10] = target: Bromodomain-containing protein 7 (Homo sapiens, UniProt Q9NPI1); experiment: Binding affinity to human partial length BRD7 (L125 to R254 residues) expressed in mammalian expression system by BROMOscan assay; in short: as §1
# [11] = target: ATPase family AAA domain-containing protein 2B (Homo sapiens, UniProt Q9ULI0); experiment: Binding affinity to human partial length ATAD2B (Q955 to R1082 residues) expressed in bacterial expression system by BROMOscan assay; in short: as §1
# ATPase family AAA domain-containing protein 2B, sequence (Q9ULI0 whole entry, the tested form may be a part): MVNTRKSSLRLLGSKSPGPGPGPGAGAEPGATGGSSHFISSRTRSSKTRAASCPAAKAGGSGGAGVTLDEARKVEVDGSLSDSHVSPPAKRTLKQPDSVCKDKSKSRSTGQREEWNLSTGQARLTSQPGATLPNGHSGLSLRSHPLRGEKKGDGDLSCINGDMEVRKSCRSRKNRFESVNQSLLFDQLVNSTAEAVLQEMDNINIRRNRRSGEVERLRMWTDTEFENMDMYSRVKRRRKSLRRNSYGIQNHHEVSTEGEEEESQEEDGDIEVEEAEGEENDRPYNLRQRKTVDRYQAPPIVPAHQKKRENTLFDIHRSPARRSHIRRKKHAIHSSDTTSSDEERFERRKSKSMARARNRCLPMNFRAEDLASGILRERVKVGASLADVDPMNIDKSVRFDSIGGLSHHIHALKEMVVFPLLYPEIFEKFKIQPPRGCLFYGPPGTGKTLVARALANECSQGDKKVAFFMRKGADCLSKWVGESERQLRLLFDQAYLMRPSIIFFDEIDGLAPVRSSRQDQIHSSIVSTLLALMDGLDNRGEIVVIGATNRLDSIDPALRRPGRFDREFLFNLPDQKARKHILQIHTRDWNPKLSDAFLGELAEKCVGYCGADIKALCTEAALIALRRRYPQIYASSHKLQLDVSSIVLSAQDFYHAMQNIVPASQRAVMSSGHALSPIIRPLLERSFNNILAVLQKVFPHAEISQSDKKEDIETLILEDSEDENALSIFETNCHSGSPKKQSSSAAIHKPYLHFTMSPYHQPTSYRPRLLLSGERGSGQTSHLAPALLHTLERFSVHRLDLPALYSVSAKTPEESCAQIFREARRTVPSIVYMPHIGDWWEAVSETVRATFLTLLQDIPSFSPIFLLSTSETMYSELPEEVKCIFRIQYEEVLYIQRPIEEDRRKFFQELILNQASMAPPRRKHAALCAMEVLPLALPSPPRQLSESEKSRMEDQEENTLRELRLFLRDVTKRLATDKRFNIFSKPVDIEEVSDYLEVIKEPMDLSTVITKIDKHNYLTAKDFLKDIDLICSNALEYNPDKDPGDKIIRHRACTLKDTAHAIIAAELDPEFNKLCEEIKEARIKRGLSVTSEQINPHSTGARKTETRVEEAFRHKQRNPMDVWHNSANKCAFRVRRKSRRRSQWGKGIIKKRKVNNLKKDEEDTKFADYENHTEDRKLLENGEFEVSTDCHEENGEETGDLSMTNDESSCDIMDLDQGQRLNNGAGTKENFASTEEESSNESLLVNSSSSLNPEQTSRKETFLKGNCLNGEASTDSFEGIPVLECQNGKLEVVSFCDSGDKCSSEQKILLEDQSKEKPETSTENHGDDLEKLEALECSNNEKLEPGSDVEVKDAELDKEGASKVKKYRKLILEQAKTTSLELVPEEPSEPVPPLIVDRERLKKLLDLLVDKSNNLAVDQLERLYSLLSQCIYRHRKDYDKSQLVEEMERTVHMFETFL
# [12] = target: SWI/SNF-related matrix-associated actin-dependent regulator of chromatin subfamily A member 4 (Homo sapiens, UniProt P51532); experiment: Binding affinity to human partial length SMARCA4 (A1448 to S1575 residues) expressed in bacterial expression system by BROMOscan assay; in short: as §1
# [13] = target: Bromodomain and PHD finger-containing protein 3 (Homo sapiens, UniProt Q9ULD4); experiment: Binding affinity to human partial length BRPF3 (E588 to G701 residues) expressed in bacterial expression system by BROMOscan assay; in short: as §1
# [14] = target: E3 ubiquitin-protein ligase TRIM33 (Homo sapiens, UniProt Q9UPN9); experiment: Binding affinity to human partial length TRIM33 phd bromodomain (D882 to A1087 residues) expressed in bacterial expression system by BROMOscan assay; in short: as §1
# [15] = Growth inhibition of human T47D:TDG cells harboring ESR1 D538G mutant measured after 5 days by Hoechst 33342 dye based imaging analysis; type: functional; details: 120 h; in short: as §2
# [16] = Growth inhibition of fulvestrant-resistant human MCF7:CFR cells measured after 5 days by Hoechst 33342 dye based imaging analysis; type: functional, cell-based; details: 120 h
# In short: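 MCF-7:CFR cells kept 2 days in phenol red-free RPMI 1640 with 10% charcoal–dextran FBS, then seeded at 2000 cells/well. Single treatment at 0.1 nM–10 μM (0.1% DMSO final) for 5 days. Nuclei stained with Hoechst 33342 and counted by imaging. Survival normalized to DMSO (100%) and JQ1 3 μM (0%). Mean ± SEM from at least two passages, triplicates in each.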
# [17] = Growth inhibition of tamoxifen and palbociclib-resistant human MCF7:CPR cells measured after 5 days by Hoechst 33342 dye based imaging analysis; type: functional; details: 120 h; in short: as §2
# [18] = target: SWI/SNF-related matrix-associated actin-dependent regulator of chromatin subfamily A member 2 (Homo sapiens, UniProt P51531); experiment: Binding affinity to human partial length SMARCA2 (S1377 to Q1486 residues) expressed in bacterial expression system by BROMOscan assay; in short: as §1
# [19] = target: Transcription intermediary factor 1-alpha (Homo sapiens, UniProt O15164); experiment: Binding affinity to human partial length TRIM24 phd bromodomain (P790 to P977 residues) expressed in bacterial expression system by BROMOscan assay; in short: as §1
# Transcription intermediary factor 1-alpha, sequence (O15164 whole entry, the tested form may be a part): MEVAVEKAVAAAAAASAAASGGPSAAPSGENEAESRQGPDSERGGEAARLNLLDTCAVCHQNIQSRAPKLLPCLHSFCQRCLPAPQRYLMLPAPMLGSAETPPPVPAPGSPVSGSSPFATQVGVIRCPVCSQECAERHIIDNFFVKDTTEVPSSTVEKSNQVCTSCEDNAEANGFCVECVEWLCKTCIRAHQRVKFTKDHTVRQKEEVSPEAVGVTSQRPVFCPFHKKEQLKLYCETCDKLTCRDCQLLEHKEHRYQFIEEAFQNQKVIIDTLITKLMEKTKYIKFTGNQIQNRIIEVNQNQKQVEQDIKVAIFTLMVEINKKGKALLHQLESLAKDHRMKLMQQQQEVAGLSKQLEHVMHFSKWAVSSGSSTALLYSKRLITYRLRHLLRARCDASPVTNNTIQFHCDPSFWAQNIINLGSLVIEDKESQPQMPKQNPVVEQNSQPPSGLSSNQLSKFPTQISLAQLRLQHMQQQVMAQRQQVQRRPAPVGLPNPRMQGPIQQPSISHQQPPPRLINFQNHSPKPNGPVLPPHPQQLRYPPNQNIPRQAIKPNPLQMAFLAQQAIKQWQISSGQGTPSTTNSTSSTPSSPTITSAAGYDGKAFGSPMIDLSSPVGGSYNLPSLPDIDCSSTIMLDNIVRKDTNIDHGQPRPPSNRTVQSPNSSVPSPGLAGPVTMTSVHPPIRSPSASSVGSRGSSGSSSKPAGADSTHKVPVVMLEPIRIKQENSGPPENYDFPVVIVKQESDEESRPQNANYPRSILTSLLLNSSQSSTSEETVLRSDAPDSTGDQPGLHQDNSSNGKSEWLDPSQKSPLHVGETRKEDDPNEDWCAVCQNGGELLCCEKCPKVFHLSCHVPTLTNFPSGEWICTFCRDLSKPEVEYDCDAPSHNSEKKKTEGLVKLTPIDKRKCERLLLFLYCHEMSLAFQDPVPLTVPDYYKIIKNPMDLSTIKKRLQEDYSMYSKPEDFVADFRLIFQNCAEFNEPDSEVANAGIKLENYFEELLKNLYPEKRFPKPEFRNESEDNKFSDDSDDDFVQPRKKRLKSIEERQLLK
# [20] = target: Histone acetyltransferase KAT2A (Homo sapiens, UniProt Q92830); experiment: Binding affinity to human partial length GCN5L2 (E726 to K837 residues) expressed in bacterial expression system by BROMOscan assay; in short: as §1
# T47D = experiment: Growth inhibition of tamoxifen-sensitive human T47D cells measured after 5 days by Hoechst 33342 dye based imaging analysis; type: functional, cell-based; details: 120 h; in short: as §2
# Histone acetyltransferase KAT2B, sequence (Q92831 whole entry, the tested form may be a part): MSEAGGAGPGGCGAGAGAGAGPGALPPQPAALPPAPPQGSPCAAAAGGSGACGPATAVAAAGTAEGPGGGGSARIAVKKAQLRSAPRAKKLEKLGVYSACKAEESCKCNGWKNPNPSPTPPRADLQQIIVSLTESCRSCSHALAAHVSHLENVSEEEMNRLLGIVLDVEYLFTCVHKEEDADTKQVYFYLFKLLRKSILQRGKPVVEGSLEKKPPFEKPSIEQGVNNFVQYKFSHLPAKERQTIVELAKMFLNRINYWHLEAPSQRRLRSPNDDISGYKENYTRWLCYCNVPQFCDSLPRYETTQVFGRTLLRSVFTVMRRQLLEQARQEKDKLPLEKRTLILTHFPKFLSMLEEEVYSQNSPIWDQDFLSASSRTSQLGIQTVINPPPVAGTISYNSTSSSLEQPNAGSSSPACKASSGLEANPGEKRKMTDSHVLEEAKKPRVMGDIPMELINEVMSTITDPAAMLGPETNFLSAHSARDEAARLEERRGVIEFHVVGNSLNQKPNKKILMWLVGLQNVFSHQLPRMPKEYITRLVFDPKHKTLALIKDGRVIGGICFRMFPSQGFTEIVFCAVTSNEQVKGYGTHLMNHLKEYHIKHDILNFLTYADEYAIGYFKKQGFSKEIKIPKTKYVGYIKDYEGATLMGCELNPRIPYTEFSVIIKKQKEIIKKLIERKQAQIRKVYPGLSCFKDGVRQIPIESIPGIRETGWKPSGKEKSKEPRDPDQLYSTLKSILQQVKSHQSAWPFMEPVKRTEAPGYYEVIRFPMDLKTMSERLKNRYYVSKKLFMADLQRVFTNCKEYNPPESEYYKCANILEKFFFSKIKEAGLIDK
structure (smiles),measurement,setting,value
CCS(=O)(=O)Nc1cc(-c2cn(C)c3c(=O)[nH]ccc23)cc2c1ccn2C(C)(c1ccccn1)c1ccccn1,Kd,[1],> 10000 nM
same,Kd,[2],> 10000 nM
same,Kd,[3],> 10000 nM
same,IC50,MCF7:TAM1; read-out: IC50,< 10 nM
same,IC50,MCF7:TAM1; read-out: pIC50 (converted),3.16 nM
same,Kd,[4],> 10000 nM
same,Kd,Protein polybromo-1,> 10000 nM
same,Kd,[5],> 10000 nM
same,IC50,[6]; read-out: IC50,< 10 nM
same,IC50,[6]; read-out: pIC50 (converted),3.98 nM
same,growth inhibition (GI),[7],100%
same,IC50,[8]; read-out: IC50,< 10 nM
same,IC50,[8]; read-out: pIC50 (converted),2 nM
same,IC50,Cytochrome P450 3A4,≥ 10000 nM
same,Kd,[9],> 10000 nM
same,Kd,[10],> 10000 nM
same,Kd,[11],> 10000 nM
same,Kd,[12],> 10000 nM
same,Kd,[13],> 10000 nM
same,Kd,[14],> 10000 nM
same,IC50,[15]; read-out: IC50,< 10 nM
same,IC50,[15]; read-out: pIC50 (converted),6.31 nM
same,IC50,[16],0.9 nM
same,IC50,[17],< 10 nM
same,Kd,[18],> 10000 nM
same,Kd,[19],> 10000 nM
same,Kd,[20],> 10000 nM
same,IC50,T47D; read-out: IC50,< 10 nM
same,IC50,T47D; read-out: pIC50 (converted),3.16 nM
